Measured values as given in ChEMBL document CHEMBL1128460, “Design, synthesis, and structure-activity relationships of a new series of alpha-adrenergic agonists: spiro[(1,3-diazacyclopent-1-ene)-5,2'-(1',2',3',4'- tetrahydronaphthalene)]” (J Med Chem, 1995).

Columns and labels:
[1] = target: T1, Adrenergic receptor alpha (Rattus norvegicus) (UniProt P15823+P23944+P43140+P22086+P19328+P22909); assay: Alpha adrenergic activity was evaluated as concentration (iv) which increases the arterial pressure by 20 mmHg in the pithed rat; type: functional, organism-based; details: Artery
[2] = target: T1, Adrenergic receptor alpha (Rattus norvegicus); assay: Alpha adrenergic activity was evaluated as maximal pressure response caused by agonist, expressed in mmHg (the maximum obtained with phenylephrine is 150 mmHg).; type: functional
Canis familiaris [3] = organism: Canis familiaris; assay: Effective concentration for the agonist in the isolated blood vessel using in vitro saphenous vein; type: functional; details: Canis lupus familiaris
Summary of the method: (§1)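 Vessel segments from mongrel dogs (15–25 kg) anesthetized with pentobarbital (30 mg/kg iv), mounted for isometric tension in physiological saline. Equilibrated 90 min with bath changes every 30 min, rauwolscine (10^-7 M) present throughout. Primed with KCl (100 mM), then phenylephrine (1 µM). Agonist concentration–response curves run at half-log steps, giving EC50 (µM) and Emax as % of phenylephrine maximum; mean ±SD.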

[4] = Ratio of C20 (pithed rat) to that of EC50 (saphenous vein); type: functional
[5] = Ratio of C20 obtained in the absence or presence of [C20 (1 mg of yohimbine.) / C20 (control)]; type: functional
Summary of the method: (§2)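 Pithed rat arterial pressure assay with tertatolol (100 mg/kg) pretreatment, then yohimbine (1 mg/kg) 10 min later. Cumulative iv agonist doses given at 20 s intervals after a further 10 min, C20 (+20 mmHg dose) obtained. Ratio expressed as C20(yohimbine)/C20(control); 3–6 determinations.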

Canis familiaris [6] = organism: Canis familiaris; assay: Maximal contractile response obtained with the agonist (expressed as a percentage of the maximal contraction to phenylephrine in the dog femoral artery); type: functional, Canis lupus familiaris; summary of the method: as §1
[7] = Ratio of C20 obtained in the absence or presence of [C20 ( 0.1 mg of prazosin ) / C20 (control)]; type: functional
Summary of the method: (§3)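 Pithed rats pretreated with tertatolol (100 mg/kg), then 10 min later with prazosin (100 µg/kg). Cumulative iv agonist doses given another 10 min later at 20 s intervals. Arterial pressure recorded, C20 (dose giving +20 mmHg) determined. Ratio calculated as C20(prazosin)/C20(control); 3–6 determinations.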

Canis familiaris [8] = organism: Canis familiaris; assay: Maximal contractile response obtained with the agonist (expressed as a percentage of the maximal contraction to phenylephrine in the dog saphenous vein); type: functional, Canis lupus familiaris; summary of the method: as §1
[9] = target: T2, Adrenergic receptor alpha-1 (Rattus norvegicus, UniProt P15823+P23944+P43140); assay: Displacement of [3H]prazosin from rat cortex Alpha-1 adrenergic receptor
T2 sequence (P15823 whole entry): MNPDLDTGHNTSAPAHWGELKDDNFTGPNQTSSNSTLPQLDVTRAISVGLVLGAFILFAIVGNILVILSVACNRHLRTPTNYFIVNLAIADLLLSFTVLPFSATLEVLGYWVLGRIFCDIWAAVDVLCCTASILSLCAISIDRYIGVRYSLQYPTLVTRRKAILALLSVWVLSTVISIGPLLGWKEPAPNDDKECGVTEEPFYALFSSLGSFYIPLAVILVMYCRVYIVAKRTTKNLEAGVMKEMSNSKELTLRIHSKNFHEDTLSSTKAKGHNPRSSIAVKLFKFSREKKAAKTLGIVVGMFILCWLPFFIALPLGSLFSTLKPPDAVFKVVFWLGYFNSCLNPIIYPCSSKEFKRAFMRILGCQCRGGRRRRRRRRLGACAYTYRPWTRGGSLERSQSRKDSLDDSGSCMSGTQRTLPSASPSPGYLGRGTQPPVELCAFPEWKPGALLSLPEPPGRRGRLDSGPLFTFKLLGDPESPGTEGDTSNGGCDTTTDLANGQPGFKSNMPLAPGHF
T2 sequence (P23944 whole entry): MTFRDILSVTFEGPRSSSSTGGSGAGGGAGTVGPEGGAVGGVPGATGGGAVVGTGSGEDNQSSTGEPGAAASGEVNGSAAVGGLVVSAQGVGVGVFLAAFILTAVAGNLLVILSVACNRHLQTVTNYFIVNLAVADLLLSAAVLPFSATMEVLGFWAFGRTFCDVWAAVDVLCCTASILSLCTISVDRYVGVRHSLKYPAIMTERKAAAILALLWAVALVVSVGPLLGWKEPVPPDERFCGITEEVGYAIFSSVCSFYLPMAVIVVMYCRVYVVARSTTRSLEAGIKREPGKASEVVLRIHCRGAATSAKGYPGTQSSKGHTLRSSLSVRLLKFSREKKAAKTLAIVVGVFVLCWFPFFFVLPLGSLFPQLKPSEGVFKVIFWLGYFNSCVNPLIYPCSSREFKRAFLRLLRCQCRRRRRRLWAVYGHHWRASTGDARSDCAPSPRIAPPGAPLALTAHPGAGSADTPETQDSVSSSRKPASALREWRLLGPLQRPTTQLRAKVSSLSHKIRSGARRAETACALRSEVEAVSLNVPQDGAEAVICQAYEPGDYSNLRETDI
T2 sequence (P43140 whole entry): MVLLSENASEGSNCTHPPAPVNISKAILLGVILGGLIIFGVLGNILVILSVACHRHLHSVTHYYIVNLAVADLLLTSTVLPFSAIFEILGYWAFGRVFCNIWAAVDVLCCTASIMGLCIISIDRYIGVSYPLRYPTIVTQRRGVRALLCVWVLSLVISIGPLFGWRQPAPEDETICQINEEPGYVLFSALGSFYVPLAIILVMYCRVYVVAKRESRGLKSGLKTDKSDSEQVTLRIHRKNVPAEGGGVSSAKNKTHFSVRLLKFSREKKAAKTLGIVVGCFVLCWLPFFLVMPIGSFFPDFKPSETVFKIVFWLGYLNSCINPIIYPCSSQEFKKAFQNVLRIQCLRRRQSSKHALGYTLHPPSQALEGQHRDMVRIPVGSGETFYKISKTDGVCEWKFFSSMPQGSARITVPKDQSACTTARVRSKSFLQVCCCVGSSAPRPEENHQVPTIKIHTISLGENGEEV
Summary of the method: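 Rat cortex membranes labelled with [3H]prazosin (0.3 nM), nonspecific binding with prazosin (10 µM). Nine drug concentrations spanning 3 log units, IC50 by log-probit analysis. Ki by Cheng–Prusoff using Kd from Scatchard saturation. At least three independent experiments in duplicate.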

Canis familiaris [10] = organism: Canis familiaris; assay: Effective concentration for the agonist in the isolated blood vessel using in vitro femoral artery; type: functional; details: Canis lupus familiaris; summary of the method: as §1
[11] = ratio of C20 obtained in the absence or presence of [C20 ( 0.1 mg of prazosin ) / C20 (control)]; type: functional; summary of the method: as §3
[12] = target: T3, Alpha-2B adrenergic receptor (Rattus norvegicus, UniProt P19328); assay: Binding affinity towards Alpha-2B adrenergic receptor in neonatal rat lung using [3H]-RX-821002 as radioligand
T3 sequence (P19328 whole entry): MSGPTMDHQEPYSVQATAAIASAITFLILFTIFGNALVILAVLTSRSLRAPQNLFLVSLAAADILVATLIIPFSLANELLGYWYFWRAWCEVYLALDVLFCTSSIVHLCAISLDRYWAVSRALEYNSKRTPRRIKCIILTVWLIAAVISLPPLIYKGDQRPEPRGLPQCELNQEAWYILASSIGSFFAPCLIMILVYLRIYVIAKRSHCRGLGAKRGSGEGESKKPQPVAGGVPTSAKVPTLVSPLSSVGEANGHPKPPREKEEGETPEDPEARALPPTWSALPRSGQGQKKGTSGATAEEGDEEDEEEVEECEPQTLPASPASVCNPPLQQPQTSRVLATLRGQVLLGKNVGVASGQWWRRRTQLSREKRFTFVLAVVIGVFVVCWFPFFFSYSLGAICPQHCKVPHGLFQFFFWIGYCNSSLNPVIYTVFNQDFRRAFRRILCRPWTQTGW
Summary of the method: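 Neonatal rat lung membranes with [3H]RX821002 (0.5 nM), nonspecific binding with phentolamine (10 µM). Nine concentrations over 3 log units, IC50 by log-probit, Ki by Cheng–Prusoff with Scatchard-derived Kd. ≥3 independent experiments in duplicate.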

[13] = target: T4, Alpha-2A adrenergic receptor (Homo sapiens, UniProt P08913); assay: Binding affinity towards Alpha-2A adrenergic receptor in human platelets using [3H]RX-821002 as radioligand
T4 sequence (P08913 whole entry): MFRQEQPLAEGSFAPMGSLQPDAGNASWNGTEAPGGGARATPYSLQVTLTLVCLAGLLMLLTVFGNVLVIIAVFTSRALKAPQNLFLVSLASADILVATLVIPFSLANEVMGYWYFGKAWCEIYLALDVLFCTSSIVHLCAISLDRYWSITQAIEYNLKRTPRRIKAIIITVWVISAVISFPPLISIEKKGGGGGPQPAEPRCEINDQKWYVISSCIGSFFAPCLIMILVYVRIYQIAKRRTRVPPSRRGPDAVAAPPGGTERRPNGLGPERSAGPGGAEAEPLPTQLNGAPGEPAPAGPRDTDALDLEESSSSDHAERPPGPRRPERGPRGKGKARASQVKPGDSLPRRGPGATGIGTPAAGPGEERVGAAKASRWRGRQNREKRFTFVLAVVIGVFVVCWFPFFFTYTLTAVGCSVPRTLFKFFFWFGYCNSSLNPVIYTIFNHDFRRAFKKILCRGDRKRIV
Summary of the method: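 Human platelet membranes with [3H]RX821002 (1.5 nM), nonspecific binding with phentolamine (10 µM). Displacement at nine concentrations spanning 3 orders of magnitude, IC50 by log-probit analysis, converted to Ki using Scatchard Kd. ≥3 independent duplicate experiments.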

[14] = ratio of C20 obtained in the absence or presence of [C20 (1 mg of yohimbine.) / C20 (control)]; type: functional; summary of the method: as §2

Structure (SMILES)	C20 [1]	Max [2]	EC50 (Canis familiaris [3])	Ratio [4]	Ratio [5]	Emax (Canis familiaris [6])	Ratio [7]	Emax (Canis familiaris [8])	Ki [9]	EC50 (Canis familiaris [10])	Ratio [11]	Ki [12]	Ki [13]	Ratio [14]
CC(C)c1ccc2c(c1)CC1(CC2)CN=CN1 (stereo not drawn)	245 µg/kg	66 mmHg	4.3 µM	57	2.9	0	2.9	53	–	–	–	–	–	–
COc1ccc2c(c1)CC1(CC2)CN=CN1 (stereo not drawn)	1.5 µg/kg	106 mmHg	7.1 µM	0.21	6.9	0	3.9	49	16 µM	–	–	–	–	–
Cc1cc2c(cc1C)CC1(CC2)CN=CN1 (stereo not drawn)	37 µg/kg	72 mmHg	2.7 µM	14	2.5	0	0.5	64	–	–	–	–	–	–
COc1ccc2c(c1)CCC1(CN=CN1)C2 (stereo not drawn)	42 µg/kg	105 mmHg	8.8 µM	4.77	1.5	3	2.6	60	29.4 µM	–	–	–	–	–
C1=NCC2(CCc3ccccc3C2)N1 (stereo not drawn)	4 µg/kg	120 mmHg	1.3 µM	–	–	19	–	99	14.4 µM	7.5 µM	2	0.275 µM	0.034 µM	5.3
Cc1ccc2c(c1)CC1(CC2)CN=CN1 (stereo not drawn)	8 µg/kg	111 mmHg	0.26 µM	31	–	5	–	64	1 µM	74 µM	–	0.05 µM	0.007 µM	–
Fc1ccc2c(c1)CC1(CC2)CN=CN1 (stereo not drawn)	7.8 µg/kg	108 mmHg	11 µM	0.71	7.7	8	5	67	–	–	–	–	–	–
CC1=NCC2(CCc3ccccc3C2)N1C (stereo not drawn)	1060 µg/kg	73 mmHg	–	–	–	0	–	0	–	–	1	–	–	1.1
Clc1ccc2c(c1)CC1(CC2)CN=CN1 (stereo not drawn)	6.3 µg/kg	116 mmHg	5.5 µM	1.15	5.8	0	2.6	72	–	–	–	–	–	–
Clc1ccc2c(c1)CCC1(CN=CN1)C2 (stereo not drawn)	6.3 µg/kg	120 mmHg	6 µM	1.05	–	0	2.8	–	–	–	–	–	–	–
Cc1cc(C)c2c(c1)CC1(CC2)CN=CN1 (stereo not drawn)	20 µg/kg	91 mmHg	2.9 µM	25	2.8	5	2.9	66	–	0.8 µM	–	–	–	–
CN1C=NCC12CCc1ccccc1C2 (stereo not drawn)	675 µg/kg	73 mmHg	–	–	–	0	–	0	–	–	1.55	–	–	1.9
